Six compounds from ChEMBL document CHEMBL3769357, “Phosphoramidate protides of five flavones and their antiproliferative activity against HepG2 and L-O2 cell lines” (Eur J Med Chem, 2016) can be followed below.

Structures are written as SMILES.

Experiment [1] relates to HepG2. The experiment can be described thus: Induction of apoptosis in human HepG2 cells assessed as viable cells at IC50 after 24 hrs by annexin V-FITC/propidium iodide staining-based flow cytometry (reference value: 90.5%). Type of experiment: functional. (In general: In flow cytometry, cells or beads pass a laser one at a time.)
The nature of experiment [2]: Cytotoxicity against human LO2 cells after 48 hrs by MTT assay. To be noted: L02, 48 h. Type of experiment: cell-based. In short, it runs like this:
(§1)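 After 48 h, MTT (5 mg/mL in PBS) added, 4 h at 37 °C, DMSO added, absorbance read at 570 nm. IC50 is the 50% growth-inhibition concentration, mean of three independent experiments.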
Background: Formazan colour is commonly taken as a measure of viable cells.

In experiment [3] the test system is HepG2. The experiment can be described thus: Induction of apoptosis in human HepG2 cells assessed as nectrotic cells at IC50 after 4 hrs by annexin V-FITC/propidium iodide staining-based flow cytometry (reference value: 0.46%). Type of experiment: functional.
Experiment [4] deals with HepG2. As to the kind of experiment: Induction of apoptosis in human HepG2 cells assessed as early apoptotic cells at IC50 after 24 hrs by annexin V-FITC/propidium iodide staining-based flow cytometry (reference value: 0.41%).
For experiment [5], the system named is HepG2. The experiment can be described thus: Induction of cell cycle arrest in human HepG2 cells assessed as accumulation at G2/M phase at IC50 after 24 hrs by propidium iodide staining-based flow cytometry (reference value: 16.4%). Type of experiment: functional.
In experiment [6] the test system is HepG2. As to the kind of experiment: Induction of apoptosis in human HepG2 cells assessed as viable cells at IC50 after 4 hrs by annexin V-FITC/propidium iodide staining-based flow cytometry (reference value: 98.6%). Type of experiment: functional.
In experiment [7] the test system is HepG2. As to the kind of experiment: Induction of cell cycle arrest in human HepG2 cells assessed as accumulation at G0/G1 phase at IC50 after 24 hrs by propidium iodide staining-based flow cytometry (reference value: 67.5%). Type of experiment: functional.
Experiment [8] concerns HepG2. The experiment can be described thus: Induction of apoptosis in human HepG2 cells assessed as nectrotic cells at IC50 after 24 hrs by annexin V-FITC/propidium iodide staining-based flow cytometry (reference value: 6.70%). Type of experiment: functional.
The subject of experiment [9] is HepG2. As to the kind of experiment: Induction of apoptosis in human HepG2 cells assessed as late apoptotic cells at IC50 after 4 hrs by annexin V-FITC/propidium iodide staining-based flow cytometry (reference value: 0.53%). Type of experiment: functional.
For experiment [10], the system named is HepG2. The experiment can be described thus: Induction of cell cycle arrest in human HepG2 cells assessed as accumulation at S phase at IC50 after 24 hrs by propidium iodide staining-based flow cytometry (reference value: 16.1%). Type of experiment: functional.
Experiment [11] relates to HepG2. As to the kind of experiment: Induction of apoptosis in human HepG2 cells assessed as early apoptotic cells at IC50 after 4 hrs by annexin V-FITC/propidium iodide staining-based flow cytometry (reference value: 0.41%). Type of experiment: functional.
Experiment [12] concerns HepG2. As to the kind of experiment: Selectivity index, ratio of IC50 for human LO2 cells to human HepG2 cells.
For experiment [13], the system named is HepG2. The experiment can be described thus: Induction of apoptosis in human HepG2 cells assessed as late apoptotic cells at IC50 after 24 hrs by annexin V-FITC/propidium iodide staining-based flow cytometry (reference value: 1.77%). Type of experiment: functional.
The subject of experiment [14] is HepG2. The experiment can be described thus: Antiproliferative activity against human HepG2 cells after 48 hrs by MTT assay. Type of experiment: functional, cell-based. To be noted: HepG2, 48 h. In short, it runs like this:
as §1

Another experiment has as its system LN-229. The experiment can be described thus: Induction of cell cycle arrest in human LNT229 cells assessed as accumulation at G2/M phase at 100 uM after 24 hrs by propidium iodide staining-based flow cytometry (reference value: 34%). Type of experiment: functional.
The test system of a further experiment is T-24. As to the kind of experiment: Induction of cell cycle arrest in human T24 cells assessed as accumulation at G2/M phase at 160 uM after 24 hrs by propidium iodide staining-based flow cytometry (reference value: 14.45%). Type of experiment: functional.
The next experiment has as its system BGC-823. As to the kind of experiment: Induction of apoptosis in human BGC823 cells at 80 uM after 24 hrs by annexin V-FITC/propidium iodide staining-based flow cytometry (reference value: 1.5%). Type of experiment: functional.

Turning to `COC(=O)[C@H](C)NP(=O)(Oc1ccccc1)Oc1ccc2c(=O)c(-c3ccc(OC(C)=O)cc3)coc2c1` (some centres not stated), the Activity in the experiment on HepG2 [1] was found to be 51.19%; with HepG2 [3], 0.76%; with HepG2 [4] it was 44.16%; in the experiment with HepG2 [5] it was 98.1%; in the experiment with HepG2 [6], 97.12%; in the experiment with HepG2 [7], 0.7%. Further, the Activity is listed as 2.08% in the experiment with HepG2 [8]; 1.43% in the experiment with HepG2 [9]; 1.2% in the experiment with HepG2 [10]; 0.69% in the experiment on HepG2 [11]; 2.56% with HepG2 [13]. Also, the IC50 (usually the concentration that inhibits the measured activity by half) was 24.3 µM in [2] and 5.5 µM in the experiment on HepG2 [14]. Besides, the “Ratio IC50” value in the experiment on HepG2 [12] amounted to 4.418.
In the case of `COC(=O)[C@H](C)NP(=O)(Oc1ccccc1)Oc1cc(OC(C)=O)c2c(=O)c(-c3ccc(OC(C)=O)cc3)coc2c1` (some centres not stated), the Activity with HepG2 [1] is listed as 74.34%; in the experiment with HepG2 [3], 0.97%; with HepG2 [4], 3.99%; in the experiment with HepG2 [5], 96.6%; in the experiment with HepG2 [6] it was 97.07%; in the experiment with HepG2 [7] it was 1.6%. Also, the Activity stood at 18.62% in the experiment with HepG2 [8]; 1.22% with HepG2 [9]; 1.8% with HepG2 [10]; 0.74% with HepG2 [11]; 3.06% in the experiment with HepG2 [13]. Further, the figures for the IC50 (in [2]; with HepG2 [14]) were 11.9 µM and 6.6 µM, respectively. Also, in the experiment with HepG2 [12], the “Ratio IC50” value is given as 1.803.
Regarding `O=c1c(-c2ccc(O)cc2)coc2cc(O)cc(O)c12` [GENISTEIN], the IC50 (in [2]; in the experiment on HepG2 [14]) was above 100 µM each time. In the experiment on LN-229, the Activity amounted to 58%.
As for `O=c1cc(-c2ccc(O)cc2)oc2cc(O)cc(O)c12` [APIGENIN], the Activity with T-24 amounted to 37.94%. In addition, the IC50 in experiment [2] is above 100 µM; in the experiment with HepG2 [14], 70.2 µM. The “Ratio IC50” value in the experiment with HepG2 [12] was above 1.425.
Take `COC(=O)[C@H](C)NP(=O)(Oc1ccccc1)Oc1cc(OC(C)=O)c2c(=O)cc(-c3ccc(OC(C)=O)cc3)oc2c1` (some centres not stated): the Activity with HepG2 [1] stood at 85.42%; in the experiment on HepG2 [3], 3.58%; with HepG2 [4], 1.31%; with HepG2 [5], 72.6%; in the experiment with HepG2 [6] it was 89.02%; in the experiment with HepG2 [7], 11%. In addition, the Activity with HepG2 [8] came out at 9.88%; in the experiment with HepG2 [9] it was 6.95%; with HepG2 [10], 16.4%; in the experiment on HepG2 [11], 0.45%; in the experiment with HepG2 [13] it was 3.4%. Also, the IC50 is 22.2 µM in experiment [2] and 9 µM with HepG2 [14]. Moreover, the “Ratio IC50” value in the experiment with HepG2 [12] is recorded as 2.467.
`O=c1c(-c2ccc(O)cc2)coc2cc(O)ccc12` [DAIDZEIN] yielded an Activity with BGC-823 of 32.5%. Moreover, the IC50 (in experiment [2]; in the experiment with HepG2 [14]) was above 100 µM in each case.
